Reference: ChEMBL document CHEMBL4725444, “Brain Permeable Tafamidis Amide Analogs for Stabilizing TTR and Reducing APP Cleavage” (ACS Med Chem Lett, 2020)
Activity calls are given as the source filed them. The rule behind the calls is not given here.

How the values were obtained:
[1] = system: N2a695; experiment: Inhibition of amyloid beta 40 production in mouse N2a695 cells at 10 uM incubated for 6 hrs by ELISA relative to control; format: cell-based
In short: (§1)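 Human APP695-expressing N2a695 cells (4.0 × 10^5–4.5 × 10^5 cells/mL, 90–95% confluent) given 10 μM final compound for 6 h at 37 °C, 5% CO2. Media assayed by human Aβ40/Aβ42 sandwich ELISA (Aβ40 media diluted 5–10×, Aβ42 undiluted); levels compared with DMSO vehicle. At least two experiments in duplicate or triplicate.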

[2] = system: N2a695; experiment: Inhibition of amyloid beta 42 production in mouse N2a695 cells at 10 uM incubated for 6 hrs by ELISA relative to control; format: cell-based; in short: as §1
[3] = Cytotoxicity against mouse N2a695 cells assessed as reduction in cell viability at 10 uM incubated for 24 hrs by MTT assay; format: cell-based; settings: n2a695, 24 h
In short: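 N2a cells exposed to 10 μM compound for 24 h; viable cell number determined by MTT assay.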

[4] = system: N2a695; experiment: Increase in APP fragmentation in mouse N2a695 cells at 10 uM incubated for 6 hrs by Western blot analysis; format: functional, cell-based
In short: (§2)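 N2a695 cells (4.0 × 10^5–4.5 × 10^5 cells/mL, 90–95% confluent) treated with 10 μM final compound for 6 h at 37 °C, 5% CO2. Lysates run on SDS-PAGE; membrane fixed with 0.25% glutaraldehyde in PBS, blocked in milk PBST, probed with RU369 (APP C-terminus antibody), HRP secondary, ECL detection; APP-CTF bands quantified versus DMSO control.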

[5] = system: N2a695; experiment: Increase in APP-CTF fragmentation in mouse N2a695 cells at 10 uM incubated for 6 hrs by Western blot analysis; format: functional, cell-based; in short: as §2
[6] = system: N2a695; experiment: Effect on TTR-induced amyloid beta aggregation inhibition in mouse N2a695 cells measured for 4 hrs by fluorescence correlation spectroscopic analysis; format: functional, cell-based
[7] = system: N2a695; experiment: Inhibition of amyloid beta aggregation in mouse N2a695 cells measured for 4 hrs by fluorescence correlation spectroscopic analysis; format: cell-based
[8] = Plasma concentration in 5XFAD mouse at 50 mg/kg, po measured after 15 days by LC-MS/MS analysis; format: ADME, organism-based; settings: time 15 day
In short: (§3)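 Dosed via drinking water for 15 days (50 mg/kg) in 3-month-old 5xFAD mice, n = 3. Blood and brain tissue collected on day 15; parent amide and its hydrolysis product tafamidis quantified in plasma and brain extracts by LC-MS/MS.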

[9] = Brain concentration in 5XFAD mouse at 50 mg/kg, po measured after 15 days by LC-MS/MS analysis; format: ADME, organism-based; settings: time 15 day, read-out: Ct; in short: as §3
[10] = Metabolic stability in mouse liver microsomes assessed as parent compound remaining after 0.5 hrs by LC-MS/MS analysis relative to control; format: ADME, Microsome; settings: read-out: Stabilty
In short: (§4)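 Compound at 1 or 10 μM incubated with mouse or human liver microsomes at 25 °C for 30 and 60 min; remaining parent quantified by LC-MS/MS.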

[11] = Metabolic stability in CD1 mouse liver microsomes assessed as parent compound remaining at 10 uM measured after 0.5 hrs by LC-MS/MS analysis relative to control; format: ADME, Microsome; settings: read-out: Stabilty; in short: as §4
[12] = Metabolic stability in CD1 mouse liver microsomes assessed as parent compound remaining at 1 uM measured after 1 hr by LC-MS/MS analysis relative to control; format: ADME, Microsome; settings: read-out: Stabilty; in short: as §4
[13] = Metabolic stability in CD1 mouse liver microsomes assessed as parent compound remaining at 10 uM measured after 1 hr by LC-MS/MS analysis relative to control; format: ADME, Microsome; settings: read-out: Stabilty; in short: as §4
[14] = Metabolic stability in human liver microsomes assessed as parent compound remaining at 1 uM measured after 0.5 hrs by LC-MS/MS analysis relative to control; format: ADME, Microsome; settings: read-out: Stabilty; in short: as §4
[15] = Metabolic stability in human liver microsomes assessed as parent compound remaining at 1 uM measured after 1 hr by LC-MS/MS analysis relative to control; format: ADME, Microsome; settings: read-out: Stabilty; in short: as §4
[16] = molecular target: Transthyretin (Homo sapiens) (UniProt P02766); experiment: Stabilization of recombinant dual FLAG-tagged wild type TTR (unknown origin) in plasma blood at < 30 uM incubated for 48 hrs by ion exchange chromatographic method; format: cell-free; settings: dose microM <30, time 48.0 hrs
[17] = Inhibition of gamma secretase in mouse N2a695 cells using Sb4 substrate incubated for 3 hrs by ELISA; settings: N2a695, 3 h

Row | SMILES | inhibition [1] [%] | inhibition [2] [%] | Activity [3] | Activity [4] | Activity [5] | Activity [6] | inhibition [7] | concentration at 360 h [8] [nM] | concentration at 360 h [9] [ng/g] | remaining at 0.5 h, 1 µM [10] [%] | remaining at 0.5 h, 1 µM [11] [%] | remaining at 1 h, 1 µM [12] [%] | remaining at 1 h, 1 µM [13] [%] | remaining at 0.5 h, 1 µM [14] [%] | remaining at 1 h, 1 µM [15] [%] | Activity [16] | IC50 [17] [µM] | Stability [16]
1 | O=C(c1ccc2nc(-c3cc(Cl)cc(Cl)c3)oc2c1)N1CCNCC1 | 30 | 30 | Non-Toxic | Active | Active | inactive | inactive | 80 | 137 | 15.1 | 26.7 | 2.3 | 1.2 | 75.4 | 70.3 | Active |  | 
2 | O=C(O)c1ccc2nc(-c3cc(Cl)cc(Cl)c3)oc2c1 [TAFAMIDIS] |  |  |  | inactive | inactive | inactive | inactive | 5800 | 223 |  |  |  |  |  |  | Active | > 30 | Stable
3 | O=C(c1ccc2nc(-c3ccc(C(F)(F)F)cc3)oc2c1)N1CCNCC1 | 30 | 30 | Toxic | Active | Active |  |  |  |  |  |  |  |  |  |  |  |  | 
4 | O=C(NC1CCNCC1)c1ccc2nc(-c3cc(Cl)cc(Cl)c3)oc2c1 | 30 | 30 | Toxic | Active | Active |  |  |  |  |  |  |  |  |  |  |  |  | 
5 | CN(C)CCNC(=O)c1ccc2nc(-c3ccc(C(F)(F)F)cc3)oc2c1 | 30 | 30 |  | Active | Active |  |  |  |  |  |  |  |  |  |  |  |  | 
